Measurements collected from several papers.
Protocols differ between the studies behind these lines.
Read-out: cell growth or viability

| Compound | cell line | technique | tested at | time | endpoint | result |
| --- | --- | --- | --- | --- | --- | --- |
| COc1ccc(CNC[C@](O)(COCc2ccc(F)cc2)[C@@H]2CC[C@@H](C)C[C@H]2OCc2ccc(F)cc2)cc1 | MCF7 | MTT | 10 µM | 72 h | inhibition | 97.7% |
| CC(=NNC(=O)c1ccc(N)cc1)c1ccc(Nc2nnc(-c3ccc(Cl)cc3)c3ccccc23)cc1 | MCF7 | MTT | 2.5 µM |  | cell death | 94.6% |
| CCOC(=O)c1nn(-c2cccc(Cl)c2)/c(=N/N=C(\C)c2ccc(NC(=O)c3ccc(Cl)cc3)cc2)s1 | MCF7 | MTT | 2.5 µM |  | viability | 3.54% |
| CC(=NNC(=O)c1ccccc1Br)c1ccc(Nc2nnc(-c3ccc(Cl)cc3)c3ccccc23)cc1 | MCF7 | MTT | 5 µM |  | cell death | 93.8% |
| C=CC(=O)NC1CCN(c2ncc3ncnc(Nc4ccc(Oc5ccc6c(c5)ncn6C)c(C)c4)c3n2)CC1 | C-33-A |  |  |  | EC50 | 116 nM |
| CC(=NNC(=O)c1ccccc1)c1ccc(Nc2nnc(-c3ccc(Cl)cc3)c3ccccc23)cc1 | MCF7 | MTT | 10 µM |  | cell death | 94.1% |
| C=C(COCc1ccc(F)cc1)[C@@H]1CC[C@@H](C)C[C@H]1OCc1ccc(F)cc1 | MCF7 | MTT | 30 µM | 72 h | inhibition | 46.2% |
| CCOC(=O)c1nn(-c2cccc(Cl)c2)/c(=N/N=C(\C)c2ccc(NC(=O)c3ccccc3)cc2)s1 | MCF7 | MTT | 0.625 µM |  | viability | 2.63% |
| CC(=NNC(=O)c1ccccc1Cl)c1ccc(Nc2nnc(-c3ccc(Cl)cc3)c3ccccc23)cc1 | MCF7 | MTT | 0.625 µM |  | cell death | 0.177% |
| COc1ccc(CNC[C@](O)(COCc2ccc(OC)cc2)[C@@H]2CC[C@@H](C)C[C@H]2OCc2ccc(OC)cc2)cc1 | MCF7 | MTT | 30 µM | 72 h | inhibition | 101% |
| O=C(Nc1ccc(Oc2nnc(-c3ccc(Cl)cc3)c3ccccc23)cc1)c1ccccc1 | MCF7 | MTT | 0.625 µM | 24 h | viability | 3.76% |
| CC(=O)c1nn(-c2ccccc2Cl)/c(=N/N=C(\C)c2ccc(NC(=O)c3ccccc3)cc2)s1 | MCF7 | MTT | 0.156 µM |  | viability | 9.62% |
| COc1cccc(CNC[C@@](C)(O)[C@@H]2CC[C@@H](C)C[C@H]2OCc2ccccc2)c1 | MCF7 | MTT | 30 µM | 72 h | inhibition | 95.9% |
| CC(=O)Nc1ccc(/C(C)=N/N=c2\sc(C(C)=O)nn2-c2ccc(C)cc2)cc1 | MCF7 | MTT | 0.312 µM |  | viability | 99.7% |
| C[C@@H]1CC[C@@H]([C@@](C)(O)Cn2cnc3ccccc32)[C@H](OCc2ccccc2)C1 | MCF7 | MTT | 10 µM | 72 h | inhibition | 55.2% |
| O=C(Nc1ccccc1)Nc1ccc(Oc2nnc(-c3ccc(Cl)cc3)c3ccccc23)cc1 | MCF7 | MTT | 2.5 µM |  | cell death | 96.7% |
| CC(=O)c1nn(-c2ccc(C)cc2)/c(=N/N=C(\C)c2ccc(NC(=O)c3ccccc3)cc2)s1 | MCF7 | MTT | 0.625 µM |  | viability | 4.79% |
| COc1ccc(CNC[C@@](C)(O)[C@@H]2CC[C@@H](C)C[C@H]2OCc2ccccc2)cc1 | MCF7 | MTT | 10 µM | 72 h | inhibition | 92.4% |
| Cc1c(C(=O)O)ccc2c3n(nc12)[C@@H]1[C@H](C3)N(CC2CC2)[C@@]2(C(=O)Nc3cc(Cl)ccc32)[C@H]1c1cccc(Cl)c1F | SJSA-1 |  |  |  | GI50 | 0.31 nM |
